Experimental data reported in ChEMBL document CHEMBL1799995, “17(R),18(S)-epoxyeicosatetraenoic acid, a potent eicosapentaenoic acid (EPA) derived regulator of cardiomyocyte contraction: structure-activity relationships and stable analogues” (J Med Chem, 2011).
The source made the active and inactive calls. The rule behind the calls is not given here.

Tests used:
[1] = Inhibition of (Z)-16-(2-(methylamino)-2-oxoacetamido)hexadec-11-enoic acid-induced negative chronotropic activity in neonatal Wistar rat Cardiomyocytes at 30 nM after 5 mins; type: functional, Cardiac muscle cell; set-up: scale not given: the % may be the effect or the level left
Summary of the method: (§1)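 NRCMs from 1–2-day-old Wistar rats were cultured as monolayers in Halle SM 20-I medium with 10% heat-inactivated FCS and 2 μM fluorodeoxyuridine. Spontaneously beating clusters formed after 5–7 days (120–150 beats/min). Cells were preincubated with the test antagonist (30 nM final) for 5 min at 37 °C, then the agonist was added (30 nM final). Beating was counted under an inverted microscope.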

[2] = Inhibition of (5Z,8Z,11Z,14Z)-16-(3-ethyloxiran-2-yl)hexadeca-5,8,11,14-tetraenoic acid-induced negative chronotropic activity in neonatal Wistar rat Cardiomyocytes at 30 nM after 5 mins; type: functional, Cardiac muscle cell; set-up: scale not given: the % may be the effect or the level left; summary of the method: as §1
Cardiac muscle cell [3] = test: Inhibition of (Z)-16-(3-ethyloxiran-2-yl)hexadec-11-enoic acid -induced negative chronotropic activity in neonatal Wistar rat Cardiomyocytes at 30 nM after 5 mins; type: functional, cell-based; summary of the method: as §1
[4] = Inhibition of EPA-induced negative chronotropic activity in neonatal Wistar rat Cardiomyocytes at 30 nM after 5 mins; type: functional, Cardiac muscle cell; set-up: scale not given: the % may be the effect or the level left
[5] = Negative chronotropic activity in neonatal Wistar rat Cardiomyocytes assessed as change in heart beating at 30 nM and at 37 degC after 5 mins; type: functional, Cardiac muscle cell
Summary of the method: (§2)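 NRCMs from 1–2-day-old Wistar rats were cultured as monolayers in Halle SM 20-I medium with 10% heat-inactivated FCS and 2 μM fluorodeoxyuridine. Spontaneously beating clusters formed after 5–7 days (120–150 beats/min at 37 °C, inverted microscope). Compounds came from 1000-fold ethanol stocks and were tested at 30 nM final. Beating rates of 6–8 clusters were counted before and 5 min after addition. The change in beats/min is given as mean ± SE, n = 18–40 clusters from ≥3 independent cultures.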

[6] = Inhibition of (5Z,11Z)-16-(3-ethyloxiran-2-yl)hexadeca-5,11-dienoic acid-induced negative chronotropic activity in neonatal Wistar rat Cardiomyocytes at 30 nM after 5 mins; type: functional, Cardiac muscle cell; set-up: scale not given: the % may be the effect or the level left; summary of the method: as §1
Cardiac muscle cell [7] = test: Negative chronotropic activity in neonatal Wistar rat Cardiomyocytes assessed as change in heart beating at > 5 nM after 5 mins at 37 degC; type: functional, cell-based
[8] = target: T1, Bifunctional epoxide hydrolase 2 (Homo sapiens) (UniProt P34913); conditions: 1 to 5 uM
T1 sequence (whole entry): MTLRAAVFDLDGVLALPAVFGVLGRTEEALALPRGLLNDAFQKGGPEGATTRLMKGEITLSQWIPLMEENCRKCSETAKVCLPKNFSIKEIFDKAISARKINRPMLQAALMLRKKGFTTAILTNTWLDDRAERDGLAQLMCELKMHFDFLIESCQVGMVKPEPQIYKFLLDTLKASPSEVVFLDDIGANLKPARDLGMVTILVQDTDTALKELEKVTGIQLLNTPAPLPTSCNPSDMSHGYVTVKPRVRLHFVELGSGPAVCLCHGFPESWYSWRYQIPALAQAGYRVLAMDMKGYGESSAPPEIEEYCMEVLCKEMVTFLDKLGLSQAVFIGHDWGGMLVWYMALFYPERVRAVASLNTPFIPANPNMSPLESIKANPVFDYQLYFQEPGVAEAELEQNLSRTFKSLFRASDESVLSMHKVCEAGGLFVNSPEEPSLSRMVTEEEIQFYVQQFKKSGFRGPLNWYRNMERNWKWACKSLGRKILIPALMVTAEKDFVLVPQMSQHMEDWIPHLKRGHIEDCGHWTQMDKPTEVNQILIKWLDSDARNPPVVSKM

[9] = Negative chronotropic activity in neonatal Wistar rat Cardiomyocytes assessed as change in heart beating after 5 mins at 37 degC; type: functional, cell-based; conditions: cardiac muscle cell; summary of the method: as §2
[10] = Metabolic stability in rat liver homogenates assessed as compound remaining after 30 mins by LC-MS analysis; type: ADME, tissue-based
Summary of the method: (§3)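 Compounds were incubated with rat liver homogenate plus NADPH for 30 min at 37 °C. Parent compound and hydroxy-metabolites were analysed by LC/MS.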

Liver [11] = test: Metabolic stability in rat liver homogenates assessed as formation of regioisomeric hydroxy metabolite after 30 mins by LC-MS analysis; type: ADME, tissue-based; conditions: tissue homogenate, 0.5 h; summary of the method: as §3
[12] = target: T1, Bifunctional epoxide hydrolase 2 (Homo sapiens); test: Inhibition of soluble epoxide hydrolase at 5 uM
[13] = Metabolic stability in rat liver homogenates after 30 mins by LC-MS analysis; type: ADME, tissue-based; summary of the method: as §3
Liver [14] = test: Metabolic stability in rat liver homogenates assessed as epoxidation of compound by LC-MS analysis; type: ADME, tissue-based; conditions: tissue homogenate
Liver [15] = test: Metabolic stability in rat liver homogenates assessed as formation of vic-diol 4 by LC-MS analysis; type: ADME, tissue-based; conditions: tissue homogenate
Liver [16] = test: Metabolic stability in rat liver homogenates assessed as hydroxylation of compound by LC-MS analysis; type: ADME, tissue-based; conditions: tissue homogenate; summary of the method: as §3

CCC1OC1C/C=C\CCCC/C=C\CCCCCCC(=O)O (stereo not given)
Activity [1]: 90%
Activity [2]: 90%
Activity (Cardiac muscle cell [3]): Active
Activity [4]: 90%
Activity [5]: -2.7 bpm
Activity [6]: 90%

CC[C@H]1O[C@H]1CCCC/C=C\CCCCCCCCCC(=O)O
Activity [5]: 3.3 bpm

CCC1OC1C/C=C\CCCCCCC/C=C\CCCC(=O)O (stereo not given)
Activity [5]: 0 bpm

CCNC(=O)NCCCC/C=C\CCCCCCCCCC(=O)O
Activity (Cardiac muscle cell [7]): Active
Activity [5]: -27 bpm
inhibition [8]: Dose-dependent effect

O=C(O)CCCCCCCCC/C=C\CCCC[C@@H]1O[C@@H]1CCO
Activity [5]: -1.4 bpm

CCN(C)C(=O)N(C)CCCC/C=C\CCCCCCCCCC(=O)O
Activity [5]: -5.8 bpm

CC[C@@H]1O[C@@H]1C/C=C\C/C=C\C/C=C\C/C=C\CCCC(=O)O
Activity (Cardiac muscle cell [7]): Active
EC50 [9]: 1 nM
Activity [5]: -21.3 bpm

CCC1OC1CCCCCCC/C=C\CCCCCCC(=O)O (stereo not given)
Activity [5]: -0.6 bpm

CC[C@@H]1O[C@@H]1CCCC/C=C\CCCCCCCCCC(=O)O
Activity [5]: -20.3 bpm

CCCC(=O)NCCCC/C=C\CCCCCCCCCC(=O)O
Activity [5]: -1.6 bpm

CC[C@H]1O[C@H]1C/C=C\CCCCCCCCCCCCC(=O)O
Activity [5]: 0.7 bpm

CCC1OC1CCCC/C=C\CCCCCCCCCC(=O)O (stereo not given)
Activity [5]: -18.3 bpm

CCCNC(=O)CCCC/C=C\CCCCCCCCCC(=O)O
Activity [5]: -4.7 bpm

CC[C@@H]1O[C@@H]1C/C=C\CCCCCCCCCCCCC(=O)O
Activity [5]: -21.1 bpm

CNC(=O)C(=O)NCCCC/C=C\CCCCCCCCCC(=O)O
Activity (Cardiac muscle cell [7]): Active
remaining at 0.5 h [10]: > 85%
Stability (Liver [11]): Stable
Activity [5]: -33.7 bpm
inhibition [12]: inactive

O=C(O)CCCCCCCCC/C=C\CCCC[C@H]1O[C@H]1CCO
Activity [5]: -4.8 bpm

CC[C@H]1O[C@H]1C/C=C\C/C=C\C/C=C\C/C=C\CCCC(=O)O
Activity [5]: 1.3 bpm

CCCC(=O)NC/C=C\CCCCCCCCCCCCC(=O)O
Activity [5]: 12.8 bpm

CCC1OC1CCCCCCCCCC/C=C\CCCC(=O)O (stereo not given)
Activity [5]: -0.6 bpm

CCCC(=O)N(CCCC/C=C\CCCCCCCCCC(=O)O)C(C)C
Activity [5]: 0.2 bpm

CCC(O)C(O)C/C=C\C/C=C\C/C=C\C/C=C\CCCC(=O)O (stereo not given)
Activity [5]: 0 bpm

CCC1OC1CCCCCCCCCCCCCCCC(=O)O (stereo not given)
Activity [5]: 0.8 bpm

CCNC(=O)NC/C=C\CCCCCCCCCCCCC(=O)O
Activity [5]: 17.8 bpm

CCCCNC(=O)CCC/C=C\CCCCCCCCCC(=O)O
Activity [5]: -22.4 bpm

CCC1OC1C/C=C\C/C=C\C/C=C\C/C=C\CCCC(=O)O (stereo not given)
remaining at 0.5 h [13]: 20%
Stability (Liver [14]): Unstable
Stability (Liver [15]): Unstable
Stability (Liver [16]): Unstable
Activity [5]: -22.5 bpm

CCC1OC1C/C=C\CCCCCCCCCCCCC(=O)O (stereo not given)
Activity (Cardiac muscle cell [3]): Active
Activity [5]: -1.2 bpm

CNC(=O)C(=O)NCCCCC#CCCCCCCCCCC(=O)O
Activity [5]: -2.6 bpm

CNC(=O)C(=O)NC/C=C\CCCCCCCCCCCCC(=O)O
Activity [5]: -1.3 bpm
inhibition [12]: inactive

CCC1OC1CCCC/C=C\CCCC/C=C\CCCC(=O)O (stereo not given)
Activity [5]: -19.8 bpm

CNC(=O)C(=O)NCCCC/C=C/CCCCCCCCCC(=O)O
Activity (Cardiac muscle cell [7]): inactive
Activity [5]: -4.7 bpm
